Hits are enriched below; roughly 2.7% of the tested compounds scored in any of these assays.
ASAP1 GAP inh: ASAP1 ArfGAP inhibition | inhibition, % at 16.5 µM | ASAP1-stimulated ARF1 GTP hydrolysis, GDP FP detection | Q9ULH1 | AID 624377 | hit rate 0.19% among 360,000; in the data active means inhibition above about 25%;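 further: 0% = vehicle with enzyme and substrate and 100% = no enzyme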
bovine MsrA act: bovine methionine sulfoxide reductase A activation; purified bovine MsrA, absorbance read-out; hit rate 0.3% among 360,000; activation, % at 10.6 µM; AID 602163; in the data active means activation above about 7.5%;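 further: 0% = vehicle and 100% = reference activator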
sPLA2-III inh: Inhibits HGIII-sPLA2 liposome hydrolysis, primary screen. hit rate 0.56% among 370,000. QFRET BODIPY PC-A2 liposome hydrolysis, fluorescence. AID 743126. Q9NZ20. inhibition, % at 12.2 µM;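 active means inhibition above mean plus 3 SD of compounds lying within the high and low control bounds, cut at about 19% in these data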;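 further: 0% = median of test compound wells and 100% = no enzyme DMSO wells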
NR1D1 modulator: modulates human Rev-erb alpha binding to DNA. Rev-erbα–FITC-DNA binding, fluorescence polarization, 90 min. activity, % at 10 µM. hit rate 0.79% among 370,000. AID 1259318;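 active means activity above about 14%, limit read from the data; passing the limit was not always enough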;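 further: 0% = DMSO wells with 35 nM protein and 100% = DMSO wells with 750 nM protein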
Target sequence (P20393 whole entry, looked up): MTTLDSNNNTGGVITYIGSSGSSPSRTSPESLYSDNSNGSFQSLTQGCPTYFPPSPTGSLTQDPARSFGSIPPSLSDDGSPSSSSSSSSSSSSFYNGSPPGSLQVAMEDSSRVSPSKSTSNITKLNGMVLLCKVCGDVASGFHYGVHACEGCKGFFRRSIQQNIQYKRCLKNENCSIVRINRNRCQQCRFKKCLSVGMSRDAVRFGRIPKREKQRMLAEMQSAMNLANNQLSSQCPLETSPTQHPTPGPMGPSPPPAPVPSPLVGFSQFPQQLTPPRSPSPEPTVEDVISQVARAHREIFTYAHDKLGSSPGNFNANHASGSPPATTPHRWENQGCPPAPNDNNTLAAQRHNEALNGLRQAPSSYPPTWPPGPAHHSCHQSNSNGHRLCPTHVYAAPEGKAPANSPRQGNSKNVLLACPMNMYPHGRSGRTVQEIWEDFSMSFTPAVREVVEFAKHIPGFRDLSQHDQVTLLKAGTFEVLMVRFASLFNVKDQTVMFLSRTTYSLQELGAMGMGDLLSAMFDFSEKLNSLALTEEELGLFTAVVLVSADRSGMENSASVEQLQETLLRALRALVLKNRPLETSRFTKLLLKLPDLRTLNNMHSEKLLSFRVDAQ
MsrA inhibitor: bovine MsrA inhibition; purified bovine MsrA, absorbance read-out; inhibition, % at 15.5 µM; hit rate 0.75% among 360,000; AID 651718; in the data active means inhibition above about 4.5%;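 further: 0% = vehicle wells with enzyme and 100% = reference inhibitor wells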
ARFGAP1 inh: rat ARFGAP1 inhibition; hit rate 0.26% among 360,000; Q62848; Arfgap1-stimulated ARF1 GTP hydrolysis, GDP FP detection; AID 651572; inhibition, % at 16.5 µM;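 active means inhibition above a per-plate limit, mean inhibition of low control wells plus 3 SD, cut at about 25% in these data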;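 further: 0% = DMSO wells with enzyme and 100% = wells lacking Arfgap1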
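System: truncated rat Arfgap1 GAP domain / Medium: HEPES-based buffer, pH 7.5 / Also added: N-terminally truncated human ARF1-GTP substrate / Incubation: enzyme reaction 120 min at 25 °C after 20 min preincubation / Measured by: FP of antibody-bound GDP Alexa 633 tracer, ex 620/em 688 nm / Replicates: singlicate, each compound tested once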
NR1D1 mod conf: confirmation of modulators of human Rev-erb alpha DNA binding | hit rate 61% among 3,000 | shares compounds with NR1D1 modulator | activation, % at 25 µM | Rev-erb alpha FITC-DNA binding, fluorescence polarization, 90 min;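 active means activation at or above a set limit, or at least 3 SD above the negative control mean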;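 further: 0% = 35 nM protein with DMSO and 100% = 750 nM protein high control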
RORg counter: counter-screen for Rev-erb alpha modulators: RORgamma DNA binding; shares compounds with NR1D1 modulator; purified RORgamma protein-FITC-DNA binding, fluorescence polarization; IC50, µM; hit rate 8% among 910; AID 1259320;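 active means Compounds whose fitted half-maximal concentration for disrupting protein-DNA binding is below 10 micromolar; the record names Rev-erb in its text, so the target is in doubt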
The depositor's hits bear a star.

Screening C=CCN(C)CC#Cc1ccccc1C returned sPLA2-III inh 5.1 and NR1D1 modulator -4.5.
`COC(=O)C1CN(Cc2ccccc2)CCS(=O)(=O)N1Cc1cn(Cc2ccccc2)nn1` (stereo not drawn) gave sPLA2-III inh -6.5 and NR1D1 modulator -4.3.
`Cc1nc(N2CCN(c3ccccn3)CC2)c2c(C)c(C(=O)Nc3ccc(F)cc3Cl)sc2n1` gave ASAP1 GAP inh 2.6, bovine MsrA act -2.5, sPLA2-III inh 6.2, NR1D1 modulator 34.0*, MsrA inhibitor 0.8, ARFGAP1 inh 1.6 and NR1D1 mod conf 19.9*.
`CCCCCCn1cnc2c(c1=O)c1nc3ccccc3nc1n2Cc1cccs1` gave ASAP1 GAP inh 1.1, bovine MsrA act -0.5, sPLA2-III inh 4.9, NR1D1 modulator 30.8*, MsrA inhibitor 0.3, ARFGAP1 inh -10.3 and NR1D1 mod conf 9.5.
For C/C(=N/Nc1ncc(Br)cn1)c1ccc(Br)cc1 the results were ASAP1 GAP inh -7.1, bovine MsrA act -3.8, sPLA2-III inh -4.3, NR1D1 modulator -6.4, MsrA inhibitor 1.1 and ARFGAP1 inh 3.3.
For O=C(N/N=C\c1c(O)ccc2ccccc12)c1ccc(S(=O)(=O)N2CCCCC2)cc1 the results were ASAP1 GAP inh 6.9, bovine MsrA act -4.8, sPLA2-III inh 7.8, NR1D1 modulator -5.0, MsrA inhibitor -0.1 and ARFGAP1 inh 4.9.
Screening CC1CN(Cc2ccccc2)C(=O)N(c2ccccc2)C1=O (stereo not drawn) returned ASAP1 GAP inh -5.8, bovine MsrA act -3.2, sPLA2-III inh 1.2, NR1D1 modulator -3.1, MsrA inhibitor 0.4 and ARFGAP1 inh -10.9.
`O=c1c2ccccc2sc2ccc(Cl)cc12` gave ASAP1 GAP inh -9.1, bovine MsrA act -3.5, sPLA2-III inh 5.6, NR1D1 modulator 79.9*, MsrA inhibitor -0.1, ARFGAP1 inh -5.9, NR1D1 mod conf 77.4* and RORg counter >40.
Cc1nc(SCC(=O)Nc2ccc(F)cc2)c2oc3ccccc3c2n1 was read as ASAP1 GAP inh 13.0, bovine MsrA act 0.5, sPLA2-III inh -1.2, NR1D1 modulator 220.0*, MsrA inhibitor -0.7, ARFGAP1 inh -2.1, NR1D1 mod conf 233.5* and RORg counter >40.
Nc1c2ccccc2nc2ccccc12 was read as ASAP1 GAP inh 4.5, bovine MsrA act -3.3, sPLA2-III inh -0.6, NR1D1 modulator 1.6, MsrA inhibitor -0.1 and ARFGAP1 inh -4.2.
Screening Cc1ccc(Cl)cc1N1CCN(Cc2nc3c(c(=O)[nH]c(=O)n3C)n2Cc2ccccc2F)CC1 returned ASAP1 GAP inh 2.0, bovine MsrA act -0.9, sPLA2-III inh -4.4, NR1D1 modulator 29.4*, MsrA inhibitor -0.1, ARFGAP1 inh -16.3 and NR1D1 mod conf 18.5*.
Screening Cc1ccc(NC2=NCC(=O)N2c2ccc3c(c2)OCCO3)c(C)c1 returned ASAP1 GAP inh 7.0, bovine MsrA act -2.1, sPLA2-III inh -3.9, NR1D1 modulator -1.0, MsrA inhibitor 2.5 and ARFGAP1 inh 8.0.
Screening COC(=O)C1=CN(c2ccc(N3CCOCC3)cc2)C(N)=C(C#N)C1c1cccc(F)c1 (stereo not drawn) returned ASAP1 GAP inh 6.4, sPLA2-III inh -2.5, NR1D1 modulator 24.0*, MsrA inhibitor -0.2, ARFGAP1 inh 1.4 and NR1D1 mod conf 8.4.
Screening N#Cc1ccc(OC[C@@H](O)CN2CCC(C(O)(c3ccccc3)c3ccccc3)CC2)cc1F returned sPLA2-III inh -28.2 and NR1D1 modulator 2.3.
Cc1ccc(CNC(=O)c2nnn(CC(=O)Nc3cc(C)cc(C)c3)c2N)cc1 was read as ASAP1 GAP inh 8.1, bovine MsrA act -3.5, sPLA2-III inh 0.6, NR1D1 modulator 24.3*, MsrA inhibitor 0.1, ARFGAP1 inh 12.1 and NR1D1 mod conf 20.8*.
`COC(=O)C1=CN(c2ccc(F)cc2)C(N)=C(C#N)C1c1cccc(F)c1` (stereo not drawn) gave ASAP1 GAP inh -3.5, sPLA2-III inh 6.6, NR1D1 modulator 1.1, MsrA inhibitor 0.2 and ARFGAP1 inh 6.6.
For Cc1ccc(-c2nc3ccc(Br)cn3c2Cc2cccc(Cl)c2)cc1 the results were ASAP1 GAP inh -5.4, bovine MsrA act -2.9, sPLA2-III inh -19.5, NR1D1 modulator 18.9*, MsrA inhibitor 0.5, ARFGAP1 inh -8.9 and NR1D1 mod conf 9.7.
`Clc1ccc(-c2nc3ccc(Br)cn3c2Cc2cccc(Cl)c2)cc1` gave ASAP1 GAP inh -3.0, bovine MsrA act -5.2, sPLA2-III inh -24.9, NR1D1 modulator 25.1*, MsrA inhibitor -0.4, ARFGAP1 inh -1.4 and NR1D1 mod conf 19.0*.
Screening Cc1ccc2cc(CN(c3ccccc3)S(=O)(=O)c3ccccc3)c(=O)[nH]c2c1 returned ASAP1 GAP inh 0.7, bovine MsrA act -3.0, sPLA2-III inh -11.1, NR1D1 modulator 30.9*, MsrA inhibitor 0.1, ARFGAP1 inh -4.1 and NR1D1 mod conf 4.7.
Screening COc1ccc2ccccc2c1/C=N/NC(=O)c1ccc(C)nc1 returned ASAP1 GAP inh 4.3, bovine MsrA act -3.4, sPLA2-III inh -4.9, NR1D1 modulator -2.3, MsrA inhibitor 1.6 and ARFGAP1 inh -7.6.
COc1cccc(-c2nc3sc4c(c3c(=O)[nH]2)CCCCC4)c1 was read as ASAP1 GAP inh -19.3, bovine MsrA act -1.1, sPLA2-III inh 0.3, NR1D1 modulator 26.3*, MsrA inhibitor -0.8, ARFGAP1 inh 8.1 and NR1D1 mod conf 1.6.
For Cc1nc2scc(-c3cccs3)c2c(=O)o1 the results were ASAP1 GAP inh -3.0, bovine MsrA act -0.2, sPLA2-III inh 2.6, NR1D1 modulator -3.3, MsrA inhibitor -0.6 and ARFGAP1 inh 16.0.
For S=C(NCc1cccc(Cl)c1)OC1CCC12CCC(c1ccccc1)CC2 (stereo not drawn) the results were sPLA2-III inh -11.4 and NR1D1 modulator 5.8.
For COc1ccc(NC(=O)COc2nc3ccccc3nc2N2CCOCC2)c(OC)c1 the results were ASAP1 GAP inh 12.1, bovine MsrA act -5.3, sPLA2-III inh 10.0, NR1D1 modulator 23.9*, MsrA inhibitor 1.3, ARFGAP1 inh -3.0 and NR1D1 mod conf 10.4.
Screening Cc1cc(-c2nc3cccnc3s2)ccc1NS(=O)(=O)c1ccc2c(c1)OCCO2 returned ASAP1 GAP inh 2.7, bovine MsrA act -12.0, sPLA2-III inh -56.6, NR1D1 modulator 25.0*, MsrA inhibitor 1.8, ARFGAP1 inh 10.7 and NR1D1 mod conf -4.3.

Screening results (PubChem)
